# M4 ag – human M4 muscarinic receptor agonists, primary screen, CHO-K1 cells, Fluo-8 calcium fluorescence; AID 624127, 2012; activation, % at 3 µM; CHO-K1 hM4/Gqi5; vehicle 0%, full acetylcholine response 100%; Muscarinic acetylcholine receptor M4 (Homo sapiens), P08173; 360,000 compounds, 0.14% hits;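 active means activation above the run mean over all test wells plus 3 SD, cut at about 32% in these data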;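 further: peak over basal fluorescence ratio per well then scaled between controls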
# M4 antag – human M4 muscarinic receptor antagonists, primary screen, CHO cells, Fluo-8 calcium fluorescence | inhibition, % at 3 µM | 360,000 compounds, 0.73% hits | CHO-hM4 cells, ACh EC80 | AID 624125, 2012;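 active means inhibition above its plate's cutoff, the mean inhibition of sample wells plus 3 SD, cut at about 27% in these data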
# CHRM4 PAM – human M4 muscarinic receptor positive allosteric modulators, primary screen, CHO-K1 cells, Fluo-8 calcium fluorescence; Muscarinic acetylcholine receptor M4 (Homo sapiens), P08173; CHO-K1 hM4/Gqi5, ACh EC20; 0% = ACh EC20, 100% = maximal ACh; activation, % at 3 µM; 360,000 compounds, 0.4% hits;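 active means activation above its plate's cutoff, the mean activation of sample wells plus 3 SD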
# M5 ag – human M5 muscarinic receptor agonists, primary screen, CHO-K1 cells, Fluo-8 calcium fluorescence; 360,000 compounds, 0.19% hits; AID 624037, 2012; CHO-K1 hM5 cells; 0% DMSO wells, 100% maximal acetylcholine response; activation, % at 3 µM; Muscarinic acetylcholine receptor M5 (Homo sapiens), P08912;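 active means activation above the run's mean over test compounds plus 3 SD, cut at about 23% in these data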;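 further: signal is peak over basal fluorescence ratio across the kinetic read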
# Target sequence (P08912 whole entry, looked up): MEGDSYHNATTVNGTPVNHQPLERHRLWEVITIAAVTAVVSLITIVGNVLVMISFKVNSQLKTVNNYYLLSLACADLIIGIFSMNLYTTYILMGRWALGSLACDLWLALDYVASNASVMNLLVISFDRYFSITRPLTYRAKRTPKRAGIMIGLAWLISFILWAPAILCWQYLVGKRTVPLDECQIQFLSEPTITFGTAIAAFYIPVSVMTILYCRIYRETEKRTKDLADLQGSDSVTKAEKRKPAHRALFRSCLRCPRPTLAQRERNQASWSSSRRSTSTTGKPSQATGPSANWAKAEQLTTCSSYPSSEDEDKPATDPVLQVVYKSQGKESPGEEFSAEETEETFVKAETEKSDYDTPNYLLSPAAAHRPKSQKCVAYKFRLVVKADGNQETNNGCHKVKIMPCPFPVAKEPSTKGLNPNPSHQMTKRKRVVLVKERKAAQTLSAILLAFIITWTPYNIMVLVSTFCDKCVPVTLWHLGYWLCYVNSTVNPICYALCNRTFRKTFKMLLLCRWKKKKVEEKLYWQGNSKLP
# CHRM5 PAM – human M5 muscarinic receptor positive allosteric modulators, primary screen, CHO-K1 cells, Fluo-8 calcium fluorescence; Muscarinic acetylcholine receptor M5 (Homo sapiens), P08912; CHO-K1 hM5, ACh EC20 PAM; 0% = ACh EC20, 100% = ACh EC100; activation, % at 3 µM; 360,000 compounds, 0.3% hits; AID 624038, 2012;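 active means activation above the run cutoff, the mean activation of all test compounds plus 3 SD, cut at about 18% in these data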
#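 Assay system – human M5 receptor in CHO-K1 cells · Read-out – % activation, ACh-normalized · Technique – Fluo-8 calcium fluorescence · Dosing – single-point, 3 µM nominal · Incubation – Fluo-8 loading 80 min at 37 °C plus 30 min room temperature · Repeats – singlicate, one well per test compound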
# CHRM5 antagonist – human M5 muscarinic receptor antagonists, primary screen, CHO cells, Fluo-8 calcium fluorescence; inhibition, % at 3 µM; Muscarinic acetylcholine receptor M5 (Homo sapiens), P08912; 360,000 compounds, 0.59% hits; CHO-hM5 cells, ACh EC80; AID 624040, 2012;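 active means inhibition above a per-plate cutoff, the mean of that plate's test compounds plus 3 SD, cut at about 27% in these data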
# Hits are given with their value; n = inactive. Compounds with a hit are over-represented: about 1.8% of the library has one in this group of screens.
SMILES,M4 ag,M4 antag,CHRM4 PAM,M5 ag,CHRM5 PAM,CHRM5 antagonist
COc1cccc(N(C(=O)Cn2nnc3ccccc32)C(C(=O)NCc2ccco2)c2cccnc2)c1 (stereo not given),n,n,n,n,n,n
CCCN1CCN(CCCNC(=O)c2ccc(CS(=O)c3ccc(OC)cc3)o2)CC1 (stereo not given),n,n,n,n,n,n
Cc1ccc2c(C)c(C(=O)NCc3ccc(S(N)(=O)=O)cc3)oc2c1C,n,n,n,n,27,n
COC(=O)NNS(=O)(=O)c1ccc(C)cc1,n,n,n,n,n,n
Cc1cc(Cl)ccc1OC(C)C(=O)Nc1ccc(C(=O)Nc2ccccc2C(=O)O)cc1 (stereo not given),n,n,23.4,n,n,n
COc1ccc(CN(C(=O)CSc2nnc(-c3ccc(F)cc3)o2)c2ccc(F)cc2)cc1,n,n,n,n,n,n
CN1CCC(n2[nH]c(-c3ccccc3)c(Cc3ccccc3)c2=O)CC1,n,98,n,n,n,98
CN(C)CCOC1(Cc2ccc(F)cc2)CCC(C(C)(C)C)CC1 (stereo not given),n,n,n,n,19,n
COc1cc(C(=O)Nc2scc(-c3ccccc3)c2C(=O)O)cc(OC)c1OC,n,n,n,n,n,n
COc1ccccc1C(=O)N1CCN(C(=O)[C@H]2O[C@@H](n3ccc(=O)[nH]c3=O)[C@H](O)[C@@H]2O)CC1,n,n,21,n,n,n
CCCNC(=O)Cn1c(=O)/c(=C/c2ccc(-c3ccc([N+](=O)[O-])cc3)o2)s/c1=C\C(=O)C(C)(C)C,35,n,n,123,n,53
COc1ccc(Oc2c(C)oc3c(CN4CCOCC4)c(O)ccc3c2=O)cc1,n,41,n,n,n,n
O=C(Cc1cccc(C(F)(F)F)c1)NCC(=O)Nc1cc(Cl)ccc1Cl,n,n,n,n,n,n
Cc1nc2ccccn2c1C(=O)NNS(=O)(=O)c1ccc(C(C)(C)C)cc1,n,n,n,n,n,27.9
COC(=O)CSc1ccc(S(=O)(=O)N2CCC(C)CC2)cc1[N+](=O)[O-],n,n,24.9,n,n,n
CN(C)CCN(Cc1ccco1)c1ccccn1,n,n,n,n,n,n
COC(=O)c1cnn(-c2ccccc2)c1/C=N/NC(=S)Nc1ccccc1,n,n,n,n,n,n
O=C(COC(=O)C12CC3CC(CC(Br)(C3)C1)C2)Nc1cccc(S(=O)(=O)N2CCOCC2)c1,n,n,n,n,n,n
CSc1nc(SCCN(C)C)c2c3c(sc2n1)COC(C)(C)C3,52,n,n,n,n,n
CCN(CC)CC#CCC1(O)c2ccccc2-c2ccccc21,n,n,n,n,n,n
C[C@H](CO)N1C[C@H](C)[C@H](CN(C)S(=O)(=O)c2ccccc2)Oc2ccc(NC(=O)NC3CCCCC3)cc2CC1=O,n,99,n,n,n,n
O=C(Nc1ccc(F)c(Cl)c1)c1ccc2c(c1)OCO2,n,n,n,n,n,n
Cc1ccc(S(=O)(=O)N2[C@H](C(C)C)[C@H]3[C@H]4C(=O)N(c5ccccc5)C(=O)[C@H]4CC(=O)[C@H]3[C@@H]2c2ccccc2)cc1,n,n,n,n,n,n
O=c1[nH]ncc(N2CCN(Cc3ccccc3)CC2)c1Cl,n,n,n,n,n,n
COc1ccc(C(CC(=O)O)c2cc(OC)c(OC)c(OC)c2)cc1OC (stereo not given),n,n,n,n,n,n
SMILES,M4 ag,M4 antag,CHRM4 PAM,M5 ag,CHRM5 PAM,CHRM5 antagonist
Cc1ccc(C)c(CNS(=O)(=O)c2c(C)[nH]c(C)c2C(=O)N2CCCCC2)c1,n,n,n,n,19,n
O=c1[nH]c2ccccc2nc1/C=C(\O)c1cccs1,n,n,n,31,n,n
CCNC(=O)c1cc2c(c(-c3cccc(-c4cc5ccccc5o4)c3)n1)[C@H](CCO)N(C(=O)NC(C)C)C2,n,29,n,n,n,n
CC(C)N1CC2(CC(c3ccccc3F)=NO2)CN1C(=O)c1ccco1 (stereo not given),n,n,n,n,n,n
O=[N+]([O-])c1ccc(NC(=S)NCCc2ccccc2)cc1,n,n,n,n,n,27
O=C(NC(NC(=S)Nc1ccc(Cl)cc1)C(Cl)(Cl)Cl)c1ccco1 (stereo not given),n,n,n,n,n,n
O=C(NC(NC(=S)Nc1cccc(Cl)c1)C(Cl)(Cl)Cl)OCc1ccccc1 (stereo not given),n,n,n,n,n,27
O=C(NCC(=O)N(CC1CCCO1)C(C(=O)NC1CCCC1)c1cccnc1)c1ccco1 (stereo not given),n,n,n,n,23.1,n
Cc1nc2ccccc2nc(C)c1=NOCc1ccc(C#N)cc1,n,n,19.2,n,n,n
Cn1nc(C(F)(F)F)c(-c2cccc(C(F)(F)F)c2)c1NC(=O)Nc1ccc(F)cc1,n,n,n,n,n,34
O=C(Nc1c2c(nn1-c1ccc(F)cc1)CS(=O)(=O)C2)c1ccc(Br)o1,n,n,n,n,n,n
Cc1ccc(CCNC(=O)CCn2ccc3cc(S(=O)(=O)N4CCCC4)ccc32)cc1,n,n,n,n,n,n
CC1CCCC(C)N1C(=O)COC(=O)C1CCN(S(=O)(=O)c2ccc3c(c2)OCCO3)CC1 (stereo not given),n,n,n,n,n,n
O=c1/c(=C\c2ccc(O)cc2)sc2nc(-c3ccccc3)c(-c3ccccc3)n12,n,n,n,n,n,n
Cc1ccc(C(C)C)c(OCC(=O)NNC(=O)Nc2ccccc2)c1,n,n,n,n,n,n
O=S(=O)(Cc1ccccc1)N1CCN(C/C=C/c2ccccc2)CC1,n,n,n,n,n,n
Cc1nn(CC(=O)NCCCc2ccccc2)c(=O)c2cccn12,n,n,n,n,n,n
COc1cccc(C(C)(O)c2nc(-c3ccc(N(C)C)cc3)cs2)c1 (stereo not given),n,n,n,n,n,n
Cc1ccc2[nH]c(-c3ccccc3)c(CN3CCCC3)c(=O)c2c1,n,n,n,n,20.3,n
CCCC(=O)N1CCCC(c2cc(C(=O)Nc3ccccc3)no2)C1 (stereo not given),n,n,n,n,n,n
CC1(C)CC(CC(=O)O)(c2ccc(Cl)cc2)CCO1 (stereo not given),n,n,17,n,n,n
S=C(NCc1ccc(Cl)cc1)Nc1ccccc1,n,n,n,n,n,n
C[C@H]1C=C(C(=O)O)O[C@@H](OCc2ccc(CO)cc2)C1,n,n,n,n,n,n
COCCn1c(SCC(=O)Nc2ccc(NC(=O)c3ccco3)c(OC)c2)nc2ccccc2c1=O,n,n,20.0,n,n,n
CC(=O)Oc1ccc(N2C(=O)C3C4C=CC(CO)(O4)C3C2=O)cc1 (stereo not given),n,n,n,n,n,n

# Screens deposited in PubChem BioAssay by The Scripps Research Institute Molecular Screening Center.
